# ChEMBL document CHEMBL3872205, “Design, synthesis and evaluation of novel potent angiotensin II receptor 1 antagonists” (Eur J Med Chem, 2016)
# Experiments:
# [1] = AUC (0 to infinity) in Wistar rat plasma at 15 mg/kg, po by HPLC analysis; format: ADME, organism-based; design: dose 15 mg/kg, route oral, time infinity
# In short: (§1)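 Male Wistar rats (180 ± 20 g, n = 6 per group) got one oral dose. Heparinized blood was taken by retro-orbital puncture before dosing and at 0.5–72 h. Plasma was spun at 4000 × g, 4 °C, 10 min, spiked with internal standard and protein-precipitated with acetonitrile. Analysis was reverse-phase C18 HPLC (0.02 mol/L KH2PO4 55%/acetonitrile 45%, 1.0 mL/min). Calibration used 0.1–10 µg/mL, peak-height ratio, weighting concentration^-2.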
# [2] = MRT (0 to 72 hrs) in Wistar rat lung at 15 mg/kg, po by HPLC analysis; format: ADME, organism-based
# In short: (§2)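 Male Wistar rats (180 ± 20 g) received a single oral dose of 10, 15 or 30 mg/kg. Tissues were collected at 0, 0.5, 1, 2, 4, 6, 8, 12, 24, 48 and 72 h (n = 6 per point). Samples of 0.25 g were rinsed, then homogenized in saline (0.25 g/1 mL) and centrifuged at 10,000 × g. Supernatant was methanol-extracted, dried under nitrogen at 50 °C and reconstituted in methanol. Analysis was by C18 HPLC (acetonitrile 60% / water 40%, 1.0 mL/min).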
# [3] = AUC (0 to infinity) in Wistar rat kidney at 30 mg/kg, po by HPLC analysis; format: ADME, organism-based; design: dose 30 mg/kg, route oral, time infinity
# In short: (§3)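 Wistar rats (180 ± 20 g) were dosed orally at 10, 15 or 30 mg/kg. Heart, liver, spleen, lung, kidney and brain were collected at 0–72 h (n = 6 per point). Tissue was rinsed, blotted and homogenized in saline (0.25 g/1 mL), then spun at 10,000 × g. Supernatant was methanol-extracted, dried under nitrogen at 50 °C, reconstituted in methanol and run on C18 HPLC (acetonitrile 60%/water 40%, 1.0 mL/min).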
# [4] = MRT (0 to 72 hrs) in Wistar rat Heart at 30 mg/kg, po by HPLC analysis; format: ADME, organism-based
# In short: (§4)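 Tissue distribution in male Wistar rats given oral 10, 15 or 30 mg/kg; heart, liver, spleen, lung, kidney and brain collected predose and 0.5–72 h post-dose (n = 6 per time). Tissue rinsed in saline, homogenised 0.25 g/1 mL saline, methanol extraction, dried under nitrogen, reconstituted in methanol. Analysis by reverse-phase C18 HPLC, acetonitrile/water 60:40, 1.0 mL/min, ambient temperature.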
# [5] = AUC (0 to 72 hrs) in Wistar rat plasma at 10 mg/kg, po by HPLC analysis; format: ADME, organism-based; design: time < 72 hr, dose 10 mg/kg, route oral; in short: as §1
# [6] = MRT (0 to infinity) in Wistar rat kidney at 30 mg/kg, po by HPLC analysis; format: ADME, organism-based; in short: as §2
# [7] = Half life in Wistar rat brain at 30 mg/kg, po by HPLC analysis; format: ADME, organism-based; in short: as §4
# [8] = AUC (0 to 72 hrs) in Wistar rat kidney at 10 mg/kg, po by HPLC analysis; format: ADME, organism-based; design: dose 10 mg/kg, time < 72 hr, route oral; in short: as §3
# [9] = Tmax in Wistar rat Heart at 15 mg/kg, po by HPLC analysis; format: ADME, organism-based; in short: as §2
# [10] = AUC (0 to infinity) in Wistar rat spleen at 15 mg/kg, po by HPLC analysis; format: ADME, organism-based; design: dose 15 mg/kg, route oral, time infinity; in short: as §3
# [11] = MRT (0 to infinity) in Wistar rat lung at 10 mg/kg, po by HPLC analysis; format: ADME, organism-based; in short: as §2
# Mus musculus = experiment: Toxicity in ICR mouse assessed as untoward reaction at 1200 mg/kg, po after 2 weeks; format: organism-based; settings: in vivo, 336 h
# [12] = Cmax in Wistar rat lung at 15 mg/kg, po by HPLC analysis; format: ADME, organism-based; design: dose 15 mg/kg, route oral; in short: as §4
# [13] = MRT (0 to 72 hrs) in Wistar rat lung at 10 mg/kg, po by HPLC analysis; format: ADME, organism-based; in short: as §2
# [14] = Tmax in Wistar rat kidney at 30 mg/kg, po by HPLC analysis; format: ADME, organism-based; in short: as §2
# [15] = Half life in Wistar rat brain at 15 mg/kg, po by HPLC analysis; format: ADME, organism-based; in short: as §4
# [16] = AUC (0 to 72 hrs) in Wistar rat liver at 15 mg/kg, po by HPLC analysis; format: ADME, organism-based; design: dose 15 mg/kg, time < 72 hr, route oral; in short: as §3
# [17] = AUC (0 to infinity) in Wistar rat brain at 10 mg/kg, po by HPLC analysis; format: ADME, organism-based; design: dose 10 mg/kg, route oral, time infinity; in short: as §3
# [18] = AUC (0 to infinity) in Wistar rat Heart at 30 mg/kg, po by HPLC analysis; format: ADME, organism-based; design: dose 30 mg/kg, route oral, time infinity; in short: as §3
# [19] = Tmax in Wistar rat spleen at 10 mg/kg, po by HPLC analysis; format: ADME, organism-based
# [20] = Half life in Wistar rat lung at 15 mg/kg, po by HPLC analysis; format: ADME, organism-based; in short: as §4
# [21] = AUC (0 to infinity) in Wistar rat liver at 15 mg/kg, po by HPLC analysis; format: ADME, organism-based; design: dose 15 mg/kg, route oral, time infinity; in short: as §3
# [22] = Cmax in Wistar rat heart at 15 mg/kg, po by HPLC analysis; format: ADME, organism-based; design: dose 15 mg/kg, route oral; in short: as §4
# [23] = Half life in Wistar rat spleen at 30 mg/kg, po by HPLC analysis; format: ADME, organism-based; in short: as §4
# [24] = Cmax in Wistar rat heart at 30 mg/kg, po by HPLC analysis; format: ADME, organism-based; design: dose 30 mg/kg, route oral; in short: as §4
# [25] = AUC (0 to 72 hrs) in Wistar rat plasma at 30 mg/kg, po by HPLC analysis; format: ADME, organism-based; design: time < 72 hr, dose 30 mg/kg, route oral; in short: as §1
# [26] = AUC (0 to 72 hrs) in Wistar rat brain at 30 mg/kg, po by HPLC analysis; format: ADME, organism-based; design: dose 30 mg/kg, time < 72 hr, route oral; in short: as §3
# [27] = MRT (0 to 72 hrs) in Wistar rat brain at 15 mg/kg, po by HPLC analysis; format: ADME, organism-based; in short: as §4
# [28] = MRT (0 to infinity) in Wistar rat liver at 30 mg/kg, po by HPLC analysis; format: ADME, organism-based; in short: as §2
# [29] = AUC (0 to infinity) in Wistar rat Heart at 15 mg/kg, po by HPLC analysis; format: ADME, organism-based; design: dose 15 mg/kg, time infinity, route oral; in short: as §3
# [30] = MRT (0 to infinity) in Wistar rat spleen at 30 mg/kg, po by HPLC analysis; format: ADME, organism-based; in short: as §2
# [31] = MRT (0 to infinity) in Wistar rat plasma at 30 mg/kg, po by HPLC analysis; format: ADME, organism-based
# In short: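 Male Wistar rats (180 ± 20 g), 6 per dose group, each given a single oral dose. Blood was drawn by retro-orbital puncture into heparin at predose and at 0.5, 1, 2, 4, 6, 8, 12, 24, 48 and 72 h, then spun at 4000 × g and 4 °C. Plasma with internal standard was acetonitrile-precipitated, filtered and run on reverse-phase C18 HPLC (0.02 mol/L KH2PO4 55% / acetonitrile 45%, 1.0 mL/min). Calibration standards were 0.1–10 µg/mL, fitted by peak-height ratio with 1/conc² weighting.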
# [32] = AUC (0 to 72 hrs) in Wistar rat spleen at 15 mg/kg, po by HPLC analysis; format: ADME, organism-based; design: dose 15 mg/kg, time < 72 hr, route oral; in short: as §3
# [33] = Cmax in Wistar rat lung at 30 mg/kg, po by HPLC analysis; format: ADME, organism-based; design: dose 30 mg/kg, route oral; in short: as §4
# [34] = MRT (0 to infinity) in Wistar rat Heart at 15 mg/kg, po by HPLC analysis; format: ADME, organism-based; in short: as §2
# [35] = AUC (0 to infinity) in Wistar rat plasma at 10 mg/kg, po by HPLC analysis; format: ADME, organism-based; design: dose 10 mg/kg, route oral, time infinity; in short: as §1
smiles,measurement,setting,value
CCCCC1=NC2(CCCC2)C(=O)N1Cc1ccc2c(ccn2-c2ccccc2-c2nnn[nH]2)c1,AUC(0-inf),[1],26100 ng·h/mL
same,MRT last,[2],6.64 h
same,AUC(0-inf),[3],29400 ng·h/mL
same,MRT last,[4],16.2 h
same,AUC(0-t) at 72 h,[5],6110 ng·h/mL
same,MRT inf,[6],24.1 h
same,half-life,[7],2.99 h
same,AUC(0-t) at 72 h,[8],4340 ng·h/mL
same,Tmax,[9],4.67 h
same,AUC(0-inf),[10],12000 ng·h/mL
same,MRT inf,[11],10.6 h
same,Activity,Mus musculus,Non-Toxic
same,Cmax,[12],369 ng/mL
same,MRT last,[13],10.6 h
same,Tmax,[14],2 h
same,half-life,[15],2.59 h
same,AUC(0-t) at 72 h,[16],4890 ng·h/mL
same,AUC(0-inf),[17],346 ng·h/mL
same,AUC(0-inf),[18],8760 ng·h/mL
same,Tmax,[19],2 h
same,half-life,[20],2.46 h
same,AUC(0-inf),[21],23500 ng·h/mL
same,Cmax,[22],283 ng/mL
same,half-life,[23],13.4 h
same,Cmax,[24],401 ng/mL
same,AUC(0-t) at 72 h,[25],89500 ng·h/mL
same,AUC(0-t) at 72 h,[26],1790 ng·h/mL
same,MRT last,[27],11.6 h
same,MRT inf,[28],5.49 h
same,AUC(0-inf),[29],6700 ng·h/mL
same,MRT inf,[30],20.4 h
same,MRT inf,[31],16.1 h
same,AUC(0-t) at 72 h,[32],11900 ng·h/mL
same,Cmax,[33],396 ng/mL
same,MRT inf,[34],23.9 h
same,AUC(0-inf),[35],6690 ng·h/mL
